Bioassay records: PubChem BioAssay, several laboratories
Sampled rows, rich in hits. Any-hit rate of the full collection: about 4.9%.
STAT1 inh: STAT1 signaling inhibition; NIH 3T3 STAT1-luciferase reporter, IFN-gamma, luminescence; inhibition, % at 5.5 µM; actives 0.35% (n = 200,000); AID 920;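 active means inhibition above a set limit, the mean inhibition across all tested compounds plus 3 SD, cut at about 34% in these data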;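 further: 0% = IFN-gamma with DMSO and 100% = IFN-gamma with 300 µM nifuroxazide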
STAT3 inh-1: STAT3 signaling inhibition. U3A cells, IL-6 STAT3-luciferase reporter, luminescence; host cell line lacks STAT1. inhibition, % at 5.5 µM. actives 0.89% (n = 190,000). AID 862;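 active means inhibition above the mean inhibition across all screened compounds plus 3 SD, cut at about 44% in these data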;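 further: 0% = DMSO only wells and 100% = 100 µM nifuroxazide control wells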
STAT3 activator: activators of IL-6 induced STAT3 signaling | U3A cells, IL-6 STAT3-luciferase reporter, luminescence; 100% = signal with IL-6 EC80 alone | activation (% of control), % at 5.6 µM | actives 0.91% (n = 190,000) | AID 871;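 active means activation above the screen-wide mean of compound activation plus 3 SD, cut at about 130% in these data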;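 further: 0% = background luminescence of wells with medium and substrate only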
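system = STAT3-luciferase reporter U3A cells | reagent = IL-6 stimulus at 33 ng/mL final | timing = 1 h compound pre-exposure, 6 h IL-6 stimulation, 37 °C | measured by = luminescence | evaluation = % activation versus median of IL-6-stimulated wells | control set = IL-6-only wells as 100% reference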
APP 5'UTR act: activates APP 5'UTR luciferase reporter. SH-SY5Y APP 5'UTR luciferase reporter, luminescence; zero percent = DMSO vehicle wells. activation, % at 2 µM. actives 1% (n = 190,000);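 active means activation above a set limit, based on mean plus 3 SD of controls, cut at about 140% in these data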
STAT1 act: increases IFN-gamma driven STAT1 reporter signal; NIH 3T3 STAT1-luciferase reporter, luminescence; 100% = IFN-gamma alone, no compound; activation (% of control), % at 5.5 µM; actives 2.6% (n = 200,000); AID 932;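 active means activation above the screen-wide mean activation plus 3 SD, cut at about 130% in these data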;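 further: raw ratio to IFN-gamma control signal so 100% means no change and 0% no light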
NF-kB expr up: raises NF-kB expression in human neuronal cells; actives 1.6% (n = 190,000); NF-kB reporter expression; stronger effect = higher value; fold change at 12.5 µM; in the data active means fold change above about 3.3
STAT3 inh-2: confirmation of STAT3 signaling inhibitors. U3A cells, IL-6 STAT3 luciferase reporter, luminescence; cell line lacks STAT1. inhibition, % at 5.7 µM. AID 1265. actives 45% (n = 1,200). shares compounds with STAT3 inh-1;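 active means inhibition above the hit cutoff computed for the primary STAT3 screen, cut at about 44% in these data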;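 further: 0% = IL-6 plus DMSO and 100% = IL-6 plus nifuroxazide control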
NFkB inh 2: NF-kappaB inhibition in STAT3 inhibitor counter-screen | shares compounds with STAT3 inh-1 | AID 1308 | actives 36% (n = 1,200) | HEK293T NF-kB luciferase reporter, TNF-alpha induced | inhibition, % at 5.7 µM;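 active means inhibition above the mean of solvent-only control wells plus 3 SD, cutoff set per campaign, cut at about 13% in these data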;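 further: 0% = TNF-alpha with DMSO and 100% = TNF-alpha with MG high control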
STAT1 inh 2: inhibits STAT1, counter-screen to STAT3 inhibitors | shares compounds with STAT3 inh-1 | NIH 3T3 STAT1-luciferase reporter, IFN-gamma induced, luminescence | actives 27% (n = 1,200) | AID 1317 | inhibition, % at 5.7 µM;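 active means inhibition above the mean plus 3 SD of solvent-only control wells, limit set per screening run, cut at about 16% in these data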;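 further: 0% = DMSO with IFN-gamma and 100% = nifuroxazide control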
Starred values were filed as active, the others as inactive; / = no result given.

SMILES	STAT1 inh	STAT3 inh-1	STAT3 activator	APP 5'UTR act	STAT1 act	NF-kB expr up	STAT3 inh-2	NFkB inh 2	STAT1 inh 2
CN=Cc1nc(-c2ccccc2)oc1O	-30.1	-17.8	117.2	50.6	127.8	2.73	/	/	/
O=C(NCCC1=CCCCC1)c1ccc(Cl)cc1	-0.1	47.0*	63.9	228.3*	98.8	5.55*	4.3	-28.3	-113.0
CN(C)c1ccc(-c2nc3ccccc3n2C)cc1	29.0	77.1*	34.8	97.5	73.8	2.07	24.9	5.8	-65.9
COc1ccc(NC(=O)C2=Cc3ccccc3OC2)cc1	20.0	58.0*	53.9	157.3*	80.7	9.52*	23.8	-31.8	-108.7
Fc1ccccc1/C=C/c1ccc2ccccc2n1	5.0	72.5*	40.3	195.5*	95.5	6.73*	35.8	30.5*	-14.6
O=C(Nc1ccc(C(=O)NC2CCCCC2)cc1)c1cccnc1	-4.1	13.3	95.1	-6.4	102.5	1.06	/	/	/
O=C(OCC(=O)N1CCCC1)c1ccc(NS(=O)(=O)c2cccs2)cc1O	0.1	10.6	93.0	-9.7	97.6	0.93	/	/	/
CCN1CCN(C(=S)c2ccc(OCC(=O)N3CCOCC3)cc2)CC1	0.9	-2.1	103.0	-7.4	99.2	1.23	/	/	/
O=C1OC(c2ccccc2)=N/C1=C\N1CCCCC1	-47.0	-25.7	127.1	93.2	142.9*	2.41	/	/	/
Cc1nc2ccccn2c1C(=O)NC1CCCc2ccccc21 (stereo not drawn)	21.1	53.3*	58.5	-0.1	78.6	0.7	37.4	-0.8	12.0
CCc1nnc2sc(-c3ccc(NC(=O)c4ccc5c(c4)OCCO5)cc3)nn12	16.9	55.1*	56.2	12.9	84.4	0.98	51.4*	13.4*	31.7*
COc1ccc(-c2cn(-c3ccc(C)cc3C)c(=O)[nH]2)cc1OC	10.2	20.4	86.1	10.8	90.3	1.02	/	/	/
Clc1ccc(OCc2cc(-c3ccccc3)no2)c(Cl)c1	30.6	76.3*	41.4	187.8*	72.5	4.53*	45.9*	0.8	-75.8
O=C(Nc1ccc(C(=O)N2CCOCC2)cc1)c1cccs1	3.4	5.7	96.7	6.0	96.9	1.19	/	/	/
CCCCNS(=O)(=O)c1ccc(S(=O)(=O)NCc2ccncc2)cc1	25.2	53.5*	57.3	/	81.0	0.95	35.0	-2.7	19.0*
O=C(N/N=C/c1ccccc1OCC(=O)N1CCCC1)C(=O)Nc1ccccc1F	-14.1	5.2	96.3	12.4	112.7	1.41	/	/	/
CCCCOc1ccc2c(c1)/C(=C(\C(Cl)=C(Cl)Cl)[N+](=O)[O-])N2	8.7	0.9	101.1	-14.6	91.5	1.11	/	/	/
CN(C)S(=O)(=O)c1cccc(NC(=O)c2cc3ccccc3o2)c1	-5.8	6.1	95.2	39.2	105.3	1.17	/	/	/
CNC1=C(N(C(C)=O)c2ccc(Br)cc2)C(=O)c2ccccc2C1=O	28.0	49.2*	59.3	-55.0	75.5	0.97	52.6*	30.7*	40.6*
CC1CCCN(CC(O)COC(c2ccccc2)c2ccccc2)C1 (stereo not drawn)	16.2	-11.2	110.5	7.0	83.7	1.18	/	/	/
Cc1ccc2[nH]c(=O)cc(C(=O)OC(C)C)c2c1	-3.6	1.7	101.5	5.8	101.3	1.21	/	/	/
O=C(CC(c1cccs1)S(=O)(=O)c1ccccc1)c1ccc(F)cc1 (stereo not drawn)	-17.1	3.3	97.4	35.8	115.0	0.97	/	/	/
O=C(NNS(=O)(=O)c1ccc2ccccc2c1)NC1CCCCC1	-7.6	-6.7	105.7	10.9	106.6	1.14	/	/	/
COC(=O)c1cccc(NC(=O)CSc2nc3cccnc3n2C)c1	7.4	56.9*	56.6	-11.0	93.3	0.53	48.3*	4.4	6.7
Cc1ccc(-c2cc(C(=O)NCCN3CCOCC3)no2)cc1	0.2	6.5	97.7	21.9	99.8	1.07	/	/	/
SMILES	STAT1 inh	STAT3 inh-1	STAT3 activator	APP 5'UTR act	STAT1 act	NF-kB expr up	STAT3 inh-2	NFkB inh 2	STAT1 inh 2
CCn1c(=O)c2cc(C(=O)N3CCOCC3)sc2c2ccccc21	4.5	5.1	103.3	22.3	96.0	0.76	/	/	/
CCN(CC)CCN1C(=O)C(=O)/C(=C(/O)c2c(C)[nH]c(C(=O)OC)c2C)C1c1cccnc1 (stereo not drawn)	2.6	0.8	102.6	5.4	97.7	1.28	/	/	/
CC(C)(C)C(=O)NC(n1cnc2c(N3CCOCC3)ncnc21)C(Cl)(Cl)Cl (stereo not drawn)	9.6	3.3	99.1	10.2	89.4	0.73	/	/	/
O=c1[nH][nH]cc1C=Nc1ccccc1Cl	-4.6	17.9	90.1	-3.0	102.9	1.12	/	/	/
Cc1ccc(-n2c(C)nc3c(cnn3-c3ccc(F)cc3)c2=O)cc1	2.8	53.0*	61.1	-10.3	97.4	1.12	38.1	4.4	7.4
COC(=O)CSc1ncnc2c1sc1nc3c(cc12)COC(C)(C)C3	22.7	44.2*	65.5	-14.7	79.5	/	44.5*	17.5*	28.4*
CCOC(=O)C1CCCN(S(=O)(=O)c2ccc(S(=O)(=O)N(CC)CC)cc2)C1 (stereo not drawn)	31.2	77.9*	35.1	-23.3	69.6	1.18	83.2*	33.6*	26.7*
COc1ccc2c(c1)C(C)=CC(C)(C)N2S(=O)(=O)c1ccc(C)cc1	-1.5	-11.8	111.3	-84.3	100.0	2.63	/	/	/
COc1cc(C(c2c(C)[nH][nH]c2=O)c2c(C)[nH][nH]c2=O)ccc1OC(=O)c1cccc([N+](=O)[O-])c1	-6.0	8.3	96.7	1.3	105.5	1.31	/	/	/
CCC(=O)N1CCCc2cc(S(=O)(=O)N3CCN(c4ccccc4F)CC3)ccc21	21.5	52.6*	61.9	10.8	80.5	0.74	35.6	11.0	12.5
CC1CCN(CCCOc2ccc(OCc3ccccc3)cc2)CC1	-9.9	1.4	99.4	6.5	108.9	5.08*	/	/	/
CC(=O)NC1=NN(C(C)=O)C(c2ccc(C)cc2)S1 (stereo not drawn)	0.6	0.8	102.3	15.2	97.5	1.3	/	/	/
CCn1c(-c2ccc(N(C)C)cc2)nc2ccccc21	-8.3	44.5*	64.0	95.6	107.5	2.93	15.7	-34.8	-35.5
Cc1cc(C)c(S(=O)(=O)NCc2ccncc2)c(C)c1	26.6	75.2*	38.1	-11.7	75.3	0.74	73.7*	27.0*	23.3*
CN(CCC#N)c1ccc(/C=C(\C#N)c2ccccn2)cc1	-45.7	49.4*	58.3	179.9*	140.7*	2.92	23.2	-6.9	-88.1
